# What was measured:
# [1] = Drug metabolism in cynomolgus monkey cryopreserved hepatocytes assessed as metabolite M2 formation; assay type: ADME, cell-based, Macaca fascicularis, Hepatocyte
# [2] = Drug metabolism in cynomolgus monkey cryopreserved hepatocytes assessed as metabolite M1 formation; assay type: ADME, cell-based, Macaca fascicularis, Hepatocyte
# Salmonella typhimurium [3] = assay: Mutagenicity in Salmonella typhimurium TA100 in absence of S9 fraction by mini-Ames test; assay type: toxicity; conditions: salmonella enterica subsp. enterica serovar typhimurium
# Outline: (§1)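 Mini-Ames mutagenicity assay in Salmonella typhimurium strains TA98 and TA100, run with and without S9 metabolic activation.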
# [4] = Drug metabolism in dog cryopreserved hepatocytes assessed as metabolite M5 formation; assay type: ADME, cell-based, Canis lupus familiaris, Hepatocyte
# [5] = Drug metabolism in rat cryopreserved hepatocytes assessed as metabolite M1 formation; assay type: ADME, cell-based, Hepatocyte
# CYP2B6 = CYP2B6 (Homo sapiens, UniProt P20813); assay: Induction of CYP2B6 in cryopreserved human hepatocytes measured after 48 hrs; assay type: ADME, cell-based
# Outline: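 Cryopreserved human hepatocytes incubated for 48 hr, with enzyme activity as read-out. Induction expressed as EC50 and Emax.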
# [6] = Drug metabolism in human cryopreserved hepatocytes assessed as metabolite M3 formation; assay type: ADME, cell-based, Hepatocyte
# [7] = target: Muscarinic acetylcholine receptor M3 (Homo sapiens, UniProt P20309); assay: Activity at human M3 receptor
# [8] = Drug metabolism in human cryopreserved hepatocytes assessed as metabolite M1 formation; assay type: ADME, cell-based, Hepatocyte
# [9] = Drug metabolism in cynomolgus monkey cryopreserved hepatocytes assessed as metabolite M8 formation; assay type: ADME, cell-based, Macaca fascicularis, Hepatocyte
# [10] = Ratio of unbound brain to plasma concentration in dog at 3 mg/kg, iv or po at 2 hrs post dose; assay type: ADME, organism-based, Canis lupus familiaris
# Outline: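 CNS penetration in dog by terminal study at 2.0 hr. Brain:plasma Kp, Kp,uu and unbound CSF:plasma ratio determined.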
# [11] = Drug metabolism in dog cryopreserved hepatocytes assessed as metabolite M6 formation; assay type: ADME, cell-based, Canis lupus familiaris, Hepatocyte
# [12] = target: Muscarinic acetylcholine receptor M4 (Rattus norvegicus, UniProt P08485); assay: Positive allosteric modulation of rat M4 receptor assessed as increase in acetylcholine-induced calcium mobilization; assay type: functional
# Outline: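 M4 PAM concentration-response curves measured by calcium mobilization at the stated species' receptor. Potency reported as EC50/pEC50 and efficacy as % of acetylcholine maximum.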
# [13] = Brain to plasma permeability coefficient, Kp of the compound in dog at 3 mg/kg, iv or po at 2 hrs post dose; assay type: ADME, organism-based, Canis lupus familiaris
# Outline: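 Dog terminal study, with brain, plasma and CSF collected at 2.0 hr. Brain:plasma Kp, Kp,uu and Ccsf:Cplasma,u were derived.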
# [14] = Drug metabolism in rat cryopreserved hepatocytes assessed as metabolite M6 formation; assay type: ADME, cell-based, Hepatocyte
# [15] = Drug metabolism in rat cryopreserved hepatocytes assessed as metabolite M4 formation; assay type: ADME, cell-based, Hepatocyte
# [16] = Drug metabolism in human cryopreserved hepatocytes assessed as metabolite M4 formation; assay type: ADME, cell-based, Hepatocyte
# [17] = target: Voltage-gated inwardly rectifying potassium channel KCNH2 (Homo sapiens, UniProt Q12809); assay: Inhibition of human ERG
# Rattus norvegicus = assay: Volume of distribution at steady state […] in Sprague-Dawley rat at 0.1 to 1 mg/kg, iv; assay type: ADME, organism-based; conditions: in vivo
# Outline: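 IV pharmacokinetics in Sprague-Dawley rats at 0.1–1.0 mg/kg. CLp, elimination t½ and Vss derived.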
# Cytochrome P450 2C9 = Cytochrome P450 2C9 (Homo sapiens, UniProt P11712); assay: Inhibition of CYP2C9 (unknown origin); assay type: ADME
# Salmonella typhimurium [18] = assay: Mutagenicity in Salmonella typhimurium TA98 by mini-Ames test; assay type: toxicity; conditions: salmonella enterica subsp. enterica serovar typhimurium; outline: as §1
# [19] = target: Muscarinic acetylcholine receptor M1 (Homo sapiens, UniProt P11229); assay: Activity at human M1 receptor
# [20] = target: Muscarinic acetylcholine receptor M5 (Homo sapiens, UniProt P08912); assay: Activity at human M5 receptor
# Sequence of Muscarinic acetylcholine receptor M5 (P08912 whole entry): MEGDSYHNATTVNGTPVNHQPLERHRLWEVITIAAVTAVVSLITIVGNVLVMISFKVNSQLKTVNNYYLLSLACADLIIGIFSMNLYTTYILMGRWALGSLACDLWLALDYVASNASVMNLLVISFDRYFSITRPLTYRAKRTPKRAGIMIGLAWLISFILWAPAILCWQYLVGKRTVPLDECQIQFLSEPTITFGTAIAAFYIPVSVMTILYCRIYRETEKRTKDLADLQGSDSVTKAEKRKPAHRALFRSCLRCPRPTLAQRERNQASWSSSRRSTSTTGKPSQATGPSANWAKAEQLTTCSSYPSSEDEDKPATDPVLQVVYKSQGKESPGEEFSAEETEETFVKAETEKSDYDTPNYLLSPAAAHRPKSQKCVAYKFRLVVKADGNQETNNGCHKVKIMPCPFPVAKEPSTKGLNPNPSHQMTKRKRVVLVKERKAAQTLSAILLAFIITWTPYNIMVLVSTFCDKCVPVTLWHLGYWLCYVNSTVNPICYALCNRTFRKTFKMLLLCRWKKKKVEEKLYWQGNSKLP
# Sequence of Muscarinic acetylcholine receptor M4 (P08485 whole entry): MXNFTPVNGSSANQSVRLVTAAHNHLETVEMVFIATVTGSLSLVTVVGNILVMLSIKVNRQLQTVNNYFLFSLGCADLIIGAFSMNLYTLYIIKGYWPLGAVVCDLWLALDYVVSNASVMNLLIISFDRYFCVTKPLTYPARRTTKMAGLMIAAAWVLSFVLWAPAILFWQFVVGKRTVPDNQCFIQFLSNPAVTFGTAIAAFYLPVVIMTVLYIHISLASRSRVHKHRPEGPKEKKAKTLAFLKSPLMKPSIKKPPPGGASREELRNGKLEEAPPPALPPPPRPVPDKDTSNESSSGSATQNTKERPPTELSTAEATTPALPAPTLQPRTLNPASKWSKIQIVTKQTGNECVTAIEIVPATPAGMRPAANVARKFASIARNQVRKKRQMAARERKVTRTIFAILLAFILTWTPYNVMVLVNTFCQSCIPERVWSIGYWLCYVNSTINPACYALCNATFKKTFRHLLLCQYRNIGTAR
# Sequence of Cytochrome P450 2C9 (P11712 whole entry): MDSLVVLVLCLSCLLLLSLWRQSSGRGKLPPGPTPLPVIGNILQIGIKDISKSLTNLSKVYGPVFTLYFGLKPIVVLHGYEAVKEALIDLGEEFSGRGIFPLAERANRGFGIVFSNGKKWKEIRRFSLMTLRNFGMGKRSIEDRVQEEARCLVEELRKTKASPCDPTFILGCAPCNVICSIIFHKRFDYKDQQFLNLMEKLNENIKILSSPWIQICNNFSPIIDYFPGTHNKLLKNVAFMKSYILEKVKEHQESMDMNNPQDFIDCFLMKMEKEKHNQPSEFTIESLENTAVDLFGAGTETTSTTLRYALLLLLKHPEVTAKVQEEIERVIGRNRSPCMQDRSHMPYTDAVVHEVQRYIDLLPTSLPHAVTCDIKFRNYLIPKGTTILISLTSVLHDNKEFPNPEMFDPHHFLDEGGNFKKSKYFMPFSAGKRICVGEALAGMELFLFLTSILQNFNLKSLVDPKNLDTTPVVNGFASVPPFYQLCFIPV
# Sequence of CYP2B6 (P20813 whole entry): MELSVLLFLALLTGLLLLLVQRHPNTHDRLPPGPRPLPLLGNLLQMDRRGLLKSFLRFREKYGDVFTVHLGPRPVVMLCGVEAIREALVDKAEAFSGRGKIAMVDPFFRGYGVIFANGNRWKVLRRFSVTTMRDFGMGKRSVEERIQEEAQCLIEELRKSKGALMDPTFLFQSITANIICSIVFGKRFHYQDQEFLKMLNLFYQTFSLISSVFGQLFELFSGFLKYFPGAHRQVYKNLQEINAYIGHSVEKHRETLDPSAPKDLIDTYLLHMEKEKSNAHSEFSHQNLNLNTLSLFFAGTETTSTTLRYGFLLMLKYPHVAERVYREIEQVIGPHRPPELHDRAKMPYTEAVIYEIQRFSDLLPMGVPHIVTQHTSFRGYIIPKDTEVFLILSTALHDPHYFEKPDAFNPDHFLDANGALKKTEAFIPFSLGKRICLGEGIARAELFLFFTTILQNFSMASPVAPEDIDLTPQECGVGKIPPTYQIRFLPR
# Sequence of Muscarinic acetylcholine receptor M1 (P11229 whole entry): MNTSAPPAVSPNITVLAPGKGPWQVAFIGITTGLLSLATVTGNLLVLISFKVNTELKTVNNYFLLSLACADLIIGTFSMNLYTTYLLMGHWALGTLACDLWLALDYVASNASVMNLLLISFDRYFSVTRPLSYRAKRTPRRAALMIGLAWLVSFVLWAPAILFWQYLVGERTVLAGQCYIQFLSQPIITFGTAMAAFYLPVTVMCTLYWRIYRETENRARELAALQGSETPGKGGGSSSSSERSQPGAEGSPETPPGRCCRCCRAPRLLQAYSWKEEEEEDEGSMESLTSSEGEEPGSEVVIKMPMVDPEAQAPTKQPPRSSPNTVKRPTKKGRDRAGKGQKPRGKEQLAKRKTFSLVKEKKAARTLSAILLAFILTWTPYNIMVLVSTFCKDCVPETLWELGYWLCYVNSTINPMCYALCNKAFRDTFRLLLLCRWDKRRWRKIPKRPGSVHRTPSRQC
# Sequence of Voltage-gated inwardly rectifying potassium channel KCNH2 (Q12809 whole entry): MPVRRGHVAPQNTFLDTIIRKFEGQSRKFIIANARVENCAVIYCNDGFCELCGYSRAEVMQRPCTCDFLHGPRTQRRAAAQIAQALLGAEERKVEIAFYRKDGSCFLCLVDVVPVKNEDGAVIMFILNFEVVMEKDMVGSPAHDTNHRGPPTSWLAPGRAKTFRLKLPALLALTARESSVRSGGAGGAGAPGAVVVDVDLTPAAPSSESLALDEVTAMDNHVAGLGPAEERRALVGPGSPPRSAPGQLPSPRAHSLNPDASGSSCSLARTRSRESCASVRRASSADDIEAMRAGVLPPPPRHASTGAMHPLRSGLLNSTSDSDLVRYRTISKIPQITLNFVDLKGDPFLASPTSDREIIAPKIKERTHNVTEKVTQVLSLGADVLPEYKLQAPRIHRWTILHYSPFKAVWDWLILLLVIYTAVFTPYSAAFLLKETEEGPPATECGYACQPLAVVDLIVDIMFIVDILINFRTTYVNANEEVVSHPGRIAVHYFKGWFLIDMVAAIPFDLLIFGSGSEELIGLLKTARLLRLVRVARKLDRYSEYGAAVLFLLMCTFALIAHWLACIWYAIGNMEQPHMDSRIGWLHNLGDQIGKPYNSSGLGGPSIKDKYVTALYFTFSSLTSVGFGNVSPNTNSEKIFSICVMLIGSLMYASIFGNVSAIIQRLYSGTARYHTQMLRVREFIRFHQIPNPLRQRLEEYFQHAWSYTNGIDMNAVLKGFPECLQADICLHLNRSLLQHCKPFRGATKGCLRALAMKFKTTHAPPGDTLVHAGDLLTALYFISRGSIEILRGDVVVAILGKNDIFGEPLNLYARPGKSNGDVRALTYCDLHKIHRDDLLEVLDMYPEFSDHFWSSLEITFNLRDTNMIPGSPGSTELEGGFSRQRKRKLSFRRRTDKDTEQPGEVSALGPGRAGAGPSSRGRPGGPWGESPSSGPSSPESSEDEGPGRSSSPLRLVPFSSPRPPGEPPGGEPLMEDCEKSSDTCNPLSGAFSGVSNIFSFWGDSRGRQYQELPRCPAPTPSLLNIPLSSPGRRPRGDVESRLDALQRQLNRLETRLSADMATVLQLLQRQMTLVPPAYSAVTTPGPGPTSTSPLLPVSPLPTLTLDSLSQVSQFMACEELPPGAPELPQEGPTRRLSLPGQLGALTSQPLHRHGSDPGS
# Sequence of Muscarinic acetylcholine receptor M3 (P20309 whole entry): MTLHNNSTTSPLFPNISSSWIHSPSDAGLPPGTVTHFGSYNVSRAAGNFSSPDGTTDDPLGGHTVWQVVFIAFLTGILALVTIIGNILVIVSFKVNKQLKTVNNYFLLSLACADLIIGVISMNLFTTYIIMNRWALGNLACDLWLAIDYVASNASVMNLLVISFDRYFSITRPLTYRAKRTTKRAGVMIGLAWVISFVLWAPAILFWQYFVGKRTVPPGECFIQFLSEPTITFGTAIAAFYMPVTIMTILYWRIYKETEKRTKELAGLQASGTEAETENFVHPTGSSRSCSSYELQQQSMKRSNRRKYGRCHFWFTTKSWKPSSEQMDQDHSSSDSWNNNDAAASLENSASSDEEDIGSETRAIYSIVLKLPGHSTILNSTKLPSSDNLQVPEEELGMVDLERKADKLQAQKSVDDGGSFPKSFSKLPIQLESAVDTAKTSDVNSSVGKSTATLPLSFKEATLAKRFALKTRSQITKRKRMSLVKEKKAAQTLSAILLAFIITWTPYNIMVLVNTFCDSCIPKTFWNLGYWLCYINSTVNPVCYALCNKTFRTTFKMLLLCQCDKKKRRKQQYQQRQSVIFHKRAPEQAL
smiles,measurement,setting,value
Cc1nnc2sc(C(=O)NCc3ccc(-c4cccnc4F)cc3)c(N)c2c1C,Drug metabolism,[1],Metabolite_Detected
same,Drug metabolism,[2],Metabolite_Detected
same,Activity,Salmonella typhimurium [3],Non-Toxic
same,Drug metabolism,[4],Metabolite_Detected
same,Drug metabolism,[5],Metabolite_Detected
same,EC50 at 48 h,CYP2B6,> 50 µM
same,Drug metabolism,[6],Metabolite_Detected
same,EC50,[7],> 30 µM
same,Drug metabolism,[8],Metabolite_Detected
same,Drug metabolism,[9],Metabolite_Detected
same,"K(p,uu,brain)",[10],2.6
same,Drug metabolism,[11],Metabolite_Detected
same,EC50,[12]; read-out: EC50,13.5 nM
same,EC50,[12]; read-out: pEC50 (converted),11.7 nM
same,Kp,[13],0.74
same,Drug metabolism,[14],Metabolite_Detected
same,Drug metabolism,[15],Metabolite_Detected
same,Drug metabolism,[16],Metabolite_Detected
same,IC50,[17],> 33 µM
same,Vdss,Rattus norvegicus,0.34 L/kg
same,IC50,Cytochrome P450 2C9,> 30 µM
same,Activity,Salmonella typhimurium [18],Non-Toxic
same,EC50,[19],> 30 µM
same,EC50,[20],> 30 µM
